Assays:
[1] = test system: Plasmodium falciparum; assay: (§1) Antiplasmodial activity against chloroquine-sensitive asexual blood stage of Plasmodium falciparum NF54 infected in human RBC assessed as reduction in [3H]hypoxanthine incorporation preincubated for 48 hrs followed by [3H]hypoxanthine addition measured after 24 hrs by liquid scintillation counting method; type: functional, organism-based
How it was run: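 Asexual blood-stage P. falciparum NF54 assay, run as a modified [3H]-hypoxanthine incorporation assay. Values are the mean of n ≥ 2 assays; determinations differing more than 3-fold were excluded. Chloroquine and artesunate served as controls.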

[2] = Metabolic stability in Balb/c mouse liver microsomes assessed as parent compound remaining at 0.1 uM after 30 mins in presence of NADPH by LC-MS/MS analysis; conditions: liver microsomes
[3] = Selectivity index, ratio of IC50 for CHO cells to IC50 for chloroquine-sensitive asexual blood stage of Plasmodium falciparum NF54 infected in human RBC; type: toxicity; conditions: Chinese hamster, read-out: Ratio IC50
How it was run: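 Selectivity index taken as the ratio of the CHO-cell IC50 to the P. falciparum NF54 IC50.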

[4] = Half life in Balb/c mouse liver microsomes at 0.1 uM in presence of NADPH by LC-MS/MS analysis; conditions: liver microsomes
[5] = test system: CHO; assay: Cytotoxicity against CHO cells after 48 hrs by MTT assay; type: cell-based; conditions: Cricetulus griseus
[6] = Half life in human liver microsomes at 0.1 uM in presence of NADPH by LC-MS/MS analysis; conditions: liver microsomes
[7] = test system: Plasmodium falciparum; assay: Antiplasmodial activity against chloroquine-sensitive final late stage of Plasmodium falciparum NF54-Mal8p1.16-GFP-Luc gametocytes after 24 hrs by BacTiter-Glo assay; type: functional, organism-based; conditions: NF54, 24 h
How it was run: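 Late-stage PfNF54 gametocytes produced in vitro; gametocytocidal IC50 via luciferase reporter and ATP bioluminescence platforms; n=3 independent biological replicates in technical triplicates, ± S.E.M.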

[8] = test system: Hemozoin; assay: Inhibition of beta hematin formation after 5 hrs by NP40 detergent-based assay
[9] = Metabolic stability in human liver microsomes assessed as parent compound remaining at 0.1 uM after 30 mins in presence of NADPH by LC-MS/MS analysis; conditions: liver microsomes
[10] = test system: Plasmodium falciparum; assay: as §1, with “chloroquine-resistant” for “chloroquine-sensitive”, “K1” for “NF54”; type: functional, organism-based
How it was run: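 Asexual blood-stage P. falciparum K1 (multidrug resistant) screened by modified [3H]-hypoxanthine incorporation assay; IC50 as mean of n ≥ 2 assays, replicates differing above 3-fold excluded; chloroquine and artesunate controls.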

[11] = Resistance index, ratio of IC50 for chloroquine-resistant asexual blood stage of Plasmodium falciparum K1 infected in human RBC to IC50 for chloroquine-sensitive asexual blood stage of Plasmodium falciparum NF54 infected in human RBC; type: functional
[12] = test system: Plasmodium berghei; assay: Antimalarial activity against liver stage form of luciferase transfected Plasmodium berghei sporozoites infected in human HuH7 cells preincubated with host cells for 1 hr followed by plasmodial infection and measured after 48 hrs by bioluminescence method; type: functional, organism-based; conditions: Huh-7

Work on `N#Cc1c(C(F)(F)F)cc(NCc2ccccn2)n2c1nc1cc(Cl)c(Cl)cc12` yielded an IC50 [1] of 1.42 µM, a remaining at 0.5 h, 0.1 µM [2] of 31% and a selectivity ratio [3] of 0.5. For the same compound, the half-life at 0.1 µM [4] was 0.3 h, the IC50 [5] was 0.75 µM and the half-life at 0.1 µM [6] was 1.05 h. It also gave an IC50 [7] of 2.48 µM, an IC50 [8] of 59 µM and a remaining at 0.5 h, 0.1 µM [9] of 72%.
For `N#Cc1c(C(F)(F)F)cc(NS(=O)(=O)c2ccc(OC(F)(F)F)cc2)n2c1nc1cc(Cl)c(Cl)cc12`, the IC50 [10] was 5.85 µM, the Ratio IC50 [11] was 0.87 and the IC50 [1] was 6.73 µM. It also gave an IC50 [8] of 78 µM.
For `N#Cc1c(C(F)(F)F)cc(Nc2ncccn2)n2c1nc1ccccc12`, the IC50 [1] was greater than 2.69 µM.
Compound `CC(C)c1ccc(Nc2cc(C(F)(F)F)c(C#N)c3nc4ccccc4n23)cc1` has an IC50 [1] of 1.01 µM.
In the case of `CN(Cc1ccccn1)c1cc(C(F)(F)F)c(C#N)c2nc3ccccc3n12`, the IC50 [1] is reported as greater than 2.72 µM.
`N#Cc1c(C(F)(F)F)cc(NCc2ccc(S(N)(=O)=O)cc2)n2c1nc1ccccc12` gave an IC50 [1] of 10.2 µM.
Compound `NC(=O)c1c(C(F)(F)F)cc(NCc2ccc(OC(F)(F)F)cc2)n2c1nc1ccccc12` has an IC50 [10] of 7.59 µM, a Ratio IC50 [11] of 1.47 and an IC50 [1] of 5.16 µM.
In the case of `N#Cc1c(C(F)(F)F)cc(N2CCNCC2)n2c1nc1ccccc12`, the IC50 [1] is reported as 10 µM.
`N#Cc1c(C(F)(F)F)cc(NCc2ccc(F)cc2)n2c1nc1ccccc12` showed an IC50 [10] of 0.89 µM, a Ratio IC50 [11] of 0.7 and an IC50 [1] of 1.27 µM. The selectivity ratio [3] was 35, the IC50 [5] was 45 µM and the IC50 [12] was 0.89 µM.
For `CN(C)c1ccc(CNc2cc(C(F)(F)F)c(C#N)c3nc4ccccc4n23)cc1`, the IC50 [1] was 2.98 µM.
`N#Cc1c(C(F)(F)F)cc(NCc2cccnc2)n2c1nc1ccccc12` showed an IC50 [1] greater than 2.72 µM.
With `N#Cc1c(C(F)(F)F)cc(Nc2ccccc2OC(F)(F)F)n2c1nc1ccccc12` the IC50 [10] was 0.62 µM, the Ratio IC50 [11] was 0.71 and the IC50 [1] was 0.87 µM.
Work on `N#Cc1c(C(F)(F)F)cc(NCc2ccc(F)cc2)n2c1nc1cc(Cl)c(Cl)cc12` yielded an IC50 [10] of 0.28 µM, a Ratio IC50 [11] of 0.64 and an IC50 [1] of 0.44 µM. It also gave a remaining at 0.5 h, 0.1 µM [2] of 72%, a selectivity ratio [3] of 30 and a half-life at 0.1 µM [4] of 1.05 h. For the same compound, the IC50 [5] was 13 µM, the half-life at 0.1 µM [6] was greater than 2.5 h and the IC50 [7] was 0.69 µM. It also gave a remaining at 0.5 h, 0.1 µM [9] of 102%.
With `Cc1ccc(CNc2cc(C(F)(F)F)c(C#N)c3nc4ccccc4n23)cc1` the IC50 [1] was 1.49 µM, the selectivity ratio [3] was 17 and the IC50 [5] was 25 µM.
For `CS(=O)(=O)c1ccc(Nc2cc(C(F)(F)F)c(C#N)c3nc4ccccc4n23)cc1`, the IC50 [1] was greater than 2.32 µM.
With `CNC(=O)c1ccc(Nc2cc(C(F)(F)F)c(C#N)c3nc4ccccc4n23)cc1` the IC50 [1] was greater than 10 µM.
In the case of `N#Cc1c(C(F)(F)F)cc(NCc2ccc(O)cc2)n2c1nc1ccccc12`, the IC50 [1] is reported as 8.74 µM.
Work on `N#Cc1c(C(F)(F)F)cc(NCc2ccccc2)n2c1nc1ccccc12` yielded an IC50 [1] of 6.11 µM.
`CN(C)c1ccc2nc3ccc(N(C)C)cc3[s+]c2c1` [METHYLENE BLUE ANHYDROUS] gave an IC50 [7] of 0.9 µM.
In the case of `N#Cc1c(C(F)(F)F)cc(NS(=O)(=O)c2ccccn2)n2c1nc1cc(Cl)c(Cl)cc12`, the IC50 [1] is reported as greater than 6 µM and the IC50 [8] is reported as greater than 100 µM.
`CC(C)c1ccc(CNc2cc(C(F)(F)F)c(C#N)c3nc4ccccc4n23)cc1` showed an IC50 [1] of 2.4 µM.
In the case of `N#Cc1c(C(F)(F)F)cc(Nc2ccc(CN3CCOCC3)cc2)n2c1nc1ccccc12`, the IC50 [1] is reported as greater than 2.21 µM and the IC50 [8] is reported as 50 µM.
With `N#Cc1c(C(F)(F)F)cc(NCc2ccncc2)n2c1nc1ccccc12` the IC50 [1] was greater than 2.72 µM.
In the case of `COC(=O)c1ccc(Nc2cc(C(F)(F)F)c(C#N)c3nc4ccccc4n23)cc1`, the IC50 [1] is reported as 1.59 µM.
In the case of `COC(=O)c1c(C(F)(F)F)cc(Nc2ccc(OC(F)(F)F)cc2)n2c1nc1ccccc12`, the IC50 [1] is reported as 5.52 µM.
In the case of `CN(C)C(=O)c1ccc(CNc2cc(C(F)(F)F)c(C#N)c3nc4ccccc4n23)cc1`, the IC50 [1] is reported as greater than 2.28 µM.
With `CC(Nc1cc(C(F)(F)F)c(C#N)c2nc3cc(Cl)c(Cl)cc3n12)c1ccc(S(C)(=O)=O)cc1` (centres undefined) the IC50 [1] was 4.97 µM and the IC50 [8] was 32 µM.
`CC(Nc1cc(C(F)(F)F)c(C#N)c2nc3ccccc3n12)c1ccc(S(C)(=O)=O)cc1` (centres undefined) showed an IC50 [1] greater than 2.68 µM and an IC50 [8] greater than 100 µM.
`C[C@H]1[C@H](OC(=O)CCC(=O)O)O[C@@H]2O[C@@]3(C)CC[C@H]4[C@H](C)CC[C@@H]1[C@@]24OO3` [ARTESUNATE] showed an IC50 [10] of 0.003 µM and an IC50 [1] of 0.004 µM.
With `N#Cc1c(C(F)(F)F)cc(Nc2cccc(OC(F)(F)F)c2)n2c1nc1ccccc12` the IC50 [10] was 0.23 µM, the Ratio IC50 [11] was 0.58 and the IC50 [1] was 0.39 µM.
For `N#Cc1c(C(F)(F)F)cc(NCc2cnccn2)n2c1nc1ccccc12`, the IC50 [1] was 2.6 µM.
Work on `CS(=O)(=O)c1ccc(CNc2cc(C(F)(F)F)c(C#N)c3nc4cc(Cl)c(Cl)cc4n23)cc1` yielded an IC50 [10] of 5.61 µM, a Ratio IC50 [11] of 1.05 and an IC50 [1] of 5.34 µM. It also gave an IC50 [8] greater than 100 µM.
`CS(=O)(=O)c1ccc(CNc2cc(C(F)(F)F)c(C#N)c3nc4ccccc4n23)cc1` showed an IC50 [1] of 12.6 µM.
Work on `Cc1csc(Nc2cc(C(F)(F)F)c(C#N)c3nc4ccccc4n23)n1` yielded an IC50 [1] greater than 2.82 µM.
`CNC(=O)c1ccc(CNc2cc(C(F)(F)F)c(C#N)c3nc4ccccc4n23)cc1` showed an IC50 [1] greater than 2.36 µM.
For `N#Cc1ccc(S(=O)(=O)Nc2cc(C(F)(F)F)c(C#N)c3nc4cc(Cl)c(Cl)cc4n23)cc1`, the IC50 [1] was 5.64 µM.
In the case of `CN(C)c1ccc(Nc2cc(C(F)(F)F)c(C#N)c3nc4ccccc4n23)cc1`, the IC50 [1] is reported as 5.62 µM.
Work on `COc1ccc(Nc2cc(C(F)(F)F)c(C#N)c3nc4ccccc4n23)cc1` yielded an IC50 [1] of 2.26 µM.
With `N#Cc1c(C(F)(F)F)cc(Nc2ccc(OC(F)(F)F)cc2)n2c1nc1cc(Cl)c(Cl)cc12` the IC50 [1] was greater than 1.97 µM and the IC50 [8] was 32 µM.
For `CN(C)C(=O)c1ccc(Nc2cc(C(F)(F)F)c(C#N)c3nc4ccccc4n23)cc1`, the IC50 [1] was greater than 2.36 µM.
Work on `N#Cc1c(C(F)(F)F)cc(NCc2ccc(OC(F)(F)F)cc2)n2c1nc1ccccc12` yielded an IC50 [10] of 0.84 µM, a Ratio IC50 [11] of 0.91 and an IC50 [1] of 0.92 µM. The selectivity ratio [3] was greater than 241, the IC50 [5] was greater than 222 µM and the IC50 [12] was 0.48 µM.
Work on `FC(F)(F)Oc1ccc(Nc2cc(C(F)(F)F)cc3nc4ccccc4n23)cc1` yielded an IC50 [10] of 3.36 µM, a Ratio IC50 [11] of 0.79 and an IC50 [1] of 4.24 µM.
Compound `N#Cc1c(C(F)(F)F)cc(NCc2ccc(F)cc2)n2c1nc1cc(Cl)cc(Cl)c12` has an IC50 [10] of 0.21 µM, an IC50 [1] of 0.31 µM and an IC50 [5] of 1.66 µM. It also gave an IC50 [7] of 0.74 µM.
`N#Cc1c(C(F)(F)F)cc(Nc2ccccc2)n2c1nc1ccccc12` gave an IC50 [1] greater than 2.83 µM.
With `N#Cc1ccc(Nc2cc(C(F)(F)F)c(C#N)c3nc4ccccc4n23)cc1` the IC50 [1] was 2.36 µM.
For `N#Cc1c(C(F)(F)F)cc(Nc2cnccn2)n2c1nc1ccccc12`, the IC50 [1] was 4.42 µM.
`CCCOc1ccc(Nc2cc(C(F)(F)F)c(C#N)c3nc4ccccc4n23)cc1` gave an IC50 [1] of 1.16 µM.
In the case of `N#Cc1c(C(F)(F)F)cc(Nc2ccnc(F)c2)n2c1nc1ccccc12`, the IC50 [1] is reported as greater than 2.52 µM.
`N#Cc1c(C(F)(F)F)cc(N2CCNCC2)n2c1nc1cc(Cl)c(Cl)cc12` showed an IC50 [1] of 8.11 µM.
Compound `Cc1ccc(Nc2cc(C(F)(F)F)c(C#N)c3nc4ccccc4n23)cc1` has an IC50 [1] of 2.14 µM.
Compound `N#Cc1c(C(F)(F)F)cc(NCc2ncccn2)n2c1nc1ccccc12` has an IC50 [1] of 4.8 µM.
Work on `NC(=O)c1c(C(F)(F)F)cc(NCc2ccccn2)n2c1nc1ccccc12` yielded an IC50 [10] greater than 10 µM and an IC50 [1] greater than 10 µM.
With `COc1ccc(CNc2cc(C(F)(F)F)c(C#N)c3nc4ccccc4n23)cc1` the IC50 [1] was 3.18 µM.
For `NC(=O)c1c(C(F)(F)F)cc(NCc2ccc(F)cc2)n2c1nc1ccccc12`, the IC50 [1] was greater than 6 µM.
With `COc1ncnc(Nc2cc(C(F)(F)F)c(C#N)c3nc4ccccc4n23)c1OC` the IC50 [1] was greater than 2.82 µM.
`N#Cc1c(C(F)(F)F)cc(NCc2ccccn2)n2c1nc1ccccc12` showed an IC50 [10] of 1.64 µM, a Ratio IC50 [11] of 1.41 and an IC50 [1] of 1.16 µM. For the same compound, the selectivity ratio [3] was greater than 234, the IC50 [5] was greater than 272 µM and the IC50 [8] was greater than 100 µM.
